≈ marks a conversion by molar mass, not a printed value.

The solubility is how much of the substance goes into solution per volume. As a reminder, the pKa is the negative logarithm of the acid dissociation constant. What is called EC50 is the concentration at which the effect is half-maximal.

Series [1] is described as follows: Solubility of the compound at pH 7.4 after 18 hrs by UV spectroscopic analysis. The format is physicochemical. To be noted: buffer. The gist of the method:
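Kinetic solubility. A 10 mM stock is diluted 1:100 into PBS pH 7.4 and incubated 18 h at room temperature, then filtered; the filtrate is mixed 1:1 with 1-propanol. UV spectrum (250–500 nm) compared by AUC with a 1-propanol/PBS reference. Single experiment in triplicate.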

The nature of series [2]: Permeability of the compound at pH 7.4 after 30 mins by PAMPA. Type of series: ADME. Conditions: read-out: permeability. The method, boiled down:
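PAMPA at pH 7.4. A 10 mM DMSO stock is diluted into system solution buffer; its UV spectrum serves as reference. Membrane painted with GIT lipid, acceptor chamber holds acceptor solution buffer. Sandwich stirred for 30 min, aqueous boundary layer set to 40. Donor and acceptor UV spectra read at 250–500 nm. Permeability coefficient from the AUCs of reference, donor and acceptor. Single experiment in triplicate.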
On the technique in general: The PAMPA barrier holds no transporters, so it reflects passive diffusion.

A short description of series [3]: Dissociation constant, pKa of the compound. The format is physicochemical.
Series [4] relates to Plasmodium falciparum. The experiment in a line: Antimalarial activity against chloroquine-sensitive Plasmodium falciparum 3D7 infected in human erythrocytes assessed as reduction in parasitemia after 72 hrs by spectrophotometry. The format is functional, organism-based. To be noted: 3D7, 72 h.
The test system of series [5] is Plasmodium falciparum. Description: Antimalarial activity against chloroquine-resistant Plasmodium falciparum K1 infected in human erythrocytes assessed as reduction in parasitemia after 72 hrs by spectrophotometry. Type of series: functional, organism-based. To be noted: K1, 72 h.
The test system of series [6] is Plasmodium falciparum. Description: Ratio of EC50 for chloroquine-resistant Plasmodium falciparum K1 infected in human erythrocytes to EC50 for chloroquine-sensitive Plasmodium falciparum 3D7 infected in human erythrocytes. Type of series: functional.
The test system of the next series is HepG2. The experiment in a line: Cytotoxicity against human HepG2 cells assessed as intracellular ATP level after 72 hrs by Celltiter-Glo luminescent assay. The format is cell-based. To be noted: HepG2, 72 h. On the technique in general: In ATP-based viability assays light output follows the ATP content of the culture.
The nature of series [7]: Ratio of EC50 for human HepG2 cells to EC50 for Plasmodium falciparum 3D7 infected in human erythrocytes.
A short description of series [8]: Ratio of EC50 for human HepG2 cells to EC50 for Plasmodium falciparum K1 infected in human erythrocytes.

For the compound `Fc1ccc(Cc2ccc3c(NCCCNCc4ccc5c(c4)OCO5)ccnc3c2)cc1`, in series [1], the concentration in solution (solubility at 18 h) came to 4.2 µM (≈ 1.86 µg/mL). Besides, in series [2], the Papp at 0.5 h amounted to 23 ×10⁻⁶ cm/s. Besides, the pKa in series [3] was 9.47. For the same compound, the EC50 with Plasmodium falciparum [4] is 127 nM; in the series with Plasmodium falciparum [5] it was 256 nM; in the series with HepG2, 5550 nM. Also, the “Ratio EC50” value was determined as 2 in the series with Plasmodium falciparum [6], 43.7 in series [7] and 21.7 in series [8].

For the compound `c1cc(NCCCNCc2ccc3c(c2)OCO3)c2ccc(CC3CCCCC3)cc2n1`, the concentration in solution in series [1] (solubility at 18 h) was 4.2 µM (≈ 1.81 µg/mL). In series [2], the Papp at 0.5 h was determined as 23 ×10⁻⁶ cm/s. This compound came in with a pKa in [3] of 9.47. For the same compound, the EC50 in the series with Plasmodium falciparum [4] is 41 nM; in the series with Plasmodium falciparum [5] it was 701 nM; with HepG2 it was 6290 nM. Also, the results for the “Ratio EC50” value (with Plasmodium falciparum [6]; in series [7]; in series [8]) were 17.3, 155.2 and 9, respectively.

For the compound `COc1ccc(F)cc1CNCCCNc1ccnc2cc(Cc3ccc4c(c3)OCO4)ccc12`, the solubility at 18 h in [1] worked out at 32 µM (≈ 15.2 µg/mL). In series [2], the Papp at 0.5 h stood at 237 ×10⁻⁶ cm/s. This compound also came in with a pKa in [3] of 9.47. Besides, the EC50 with Plasmodium falciparum [4] came to 31 nM; in the series with Plasmodium falciparum [5], 24 nM; in the series with HepG2, 6040 nM. In addition, the “Ratio EC50” value was found to be 0.8 with Plasmodium falciparum [6], 194.7 in [7] and 255.8 in [8].

In turn, `COc1cccc(CNCCCNc2ccnc3cc(Oc4cccc(N(C)C)c4)ccc23)c1O` gave a solubility at 18 h in series [1] of 14.5 µM (≈ 6.85 µg/mL). Moreover, in series [2], the Papp at 0.5 h turned out to be 317 ×10⁻⁶ cm/s. The compound also returned a pKa in series [3] of 9.28. Also, the EC50 in the series with Plasmodium falciparum [4] is 10 nM; in the series on Plasmodium falciparum [5], 2040 nM; in the series with HepG2, 7300 nM. Also, the figures for the “Ratio EC50” value (in the series with Plasmodium falciparum [6]; in series [7]; in [8]) were 215.1, 765 and 4, respectively.

`FC(F)(F)c1cccc(Cc2ccc3c(NCCCNCc4ccc5c(c4)OCO5)ccnc3c2)c1`: the concentration in solution in series [1] (solubility at 18 h) was 4.2 µM (≈ 2.07 µg/mL). Also, the Papp at 0.5 h in series [2] amounted to 23 ×10⁻⁶ cm/s. In [3], this compound came in with a pKa of 9.47. The EC50 was found to be 39 nM in the series on Plasmodium falciparum [4], 1310 nM in the series with Plasmodium falciparum [5] and 2200 nM in the series on HepG2. Also, the “Ratio EC50” value with Plasmodium falciparum [6] is 33.5; in series [7], 56.1; in series [8] it was 1.7.

In the case of `FC(F)(F)c1cc(-c2ccc3c(NCCCNCc4ccco4)ccnc3c2)cc(C(F)(F)F)c1`, the solubility at 18 h in series [1] is 32 µM (≈ 15.8 µg/mL). The Papp at 0.5 h in series [2] came to 237 ×10⁻⁶ cm/s. Moreover, in [3], the pKa was found to be 9.47. The EC50 with Plasmodium falciparum [4] is 285 nM; in the series with Plasmodium falciparum [5], 972 nM; in the series on HepG2, 2410 nM. The “Ratio EC50” value in the series on Plasmodium falciparum [6] is on record as 3.4; in series [7], 8.5; in series [8] it was 2.5.

Turning to `COc1ccc(F)cc1CNCCCNc1ccnc2cc(-c3ccc(C(F)(F)F)cc3)ccc12`, in [1], the concentration in solution (solubility at 18 h) was 32 µM (≈ 15.5 µg/mL). The Papp at 0.5 h in [2] turned out to be 237 ×10⁻⁶ cm/s. Moreover, the pKa in series [3] was 9.47. Further, the figures for the EC50 with Plasmodium falciparum [4], in the series with Plasmodium falciparum [5] and with HepG2 were 54 nM, 89 nM and 5190 nM, respectively. Besides, the results for the “Ratio EC50” value (in the series on Plasmodium falciparum [6]; in [7]; in [8]) were 1.7, 96.8 and 58.4, respectively.

In the case of `COc1cccc(CNCCCNc2ccnc3cc(-c4cccc5ccccc45)ccc23)c1O`, the solubility at 18 h in series [1] turned out to be 32 µM (≈ 14.8 µg/mL). Also, in series [2], the Papp at 0.5 h turned out to be 237 ×10⁻⁶ cm/s. This compound also had a pKa in series [3] of 9.47. In addition, the EC50 in the series with Plasmodium falciparum [4] worked out at 33 nM; in the series on Plasmodium falciparum [5], 1120 nM; in the series on HepG2 it was 2520 nM. Besides, the “Ratio EC50” value in the series with Plasmodium falciparum [6] is 33.9; in [7], 76.3; in series [8], 2.3.

Regarding `COc1ccc(F)cc1CNCCCNc1ccnc2cc(-c3ccccc3)ccc12`, in series [1], the concentration in solution (solubility at 18 h) came to 32 µM (≈ 13.3 µg/mL). Also, the Papp at 0.5 h in [2] stood at 237 ×10⁻⁶ cm/s. The same compound returned a pKa in [3] of 9.47. Besides, the values for the EC50 in the series on Plasmodium falciparum [4], with Plasmodium falciparum [5] and in the series with HepG2 were 11 nM, 45 nM and 2960 nM, respectively. For the same compound, the “Ratio EC50” value amounted to 4.2 in the series on Plasmodium falciparum [6], 276.4 in [7] and 66.3 in [8].

In series [1], `COc1ccc(F)cc1CNCCCNc1ccnc2cc(Oc3ccc(C(C)(C)C)cc3)ccc12` showed a solubility at 18 h of 14.5 µM (≈ 7.07 µg/mL). Besides, the Papp at 0.5 h in series [2] was 317 ×10⁻⁶ cm/s. The compound further registered a pKa in series [3] of 9.28. For the same compound, the concentration for a half-maximal effect (EC50) is 106 nM in the series on Plasmodium falciparum [4], 2780 nM in the series on Plasmodium falciparum [5] and 7200 nM in the series with HepG2. For the same compound, the “Ratio EC50” value with Plasmodium falciparum [6] is given as 26.2; in series [7] it was 68; in series [8], 3.
